# Mcl1 Noxa PPI – disrupts binding of human Mcl-1 to Noxa peptide; Q07820; TR-FRET Mcl-1/Noxa peptide binding, 2 h; inhibition, % at 21.7 µM; actives 1.5% (n = 220,000); AID 1022;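 active = compounds that cut the protein-peptide binding signal by more than 50% relative to plate controls in a single-dose test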;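 note: His-tagged Mcl-1 with rhodamine Noxa BH3 peptide and terbium anti-His antibody; 0% = Mcl-1 plus Noxa peptide wells and 100% = peptide-only wells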
# Target sequence (Q07820 whole entry, looked up): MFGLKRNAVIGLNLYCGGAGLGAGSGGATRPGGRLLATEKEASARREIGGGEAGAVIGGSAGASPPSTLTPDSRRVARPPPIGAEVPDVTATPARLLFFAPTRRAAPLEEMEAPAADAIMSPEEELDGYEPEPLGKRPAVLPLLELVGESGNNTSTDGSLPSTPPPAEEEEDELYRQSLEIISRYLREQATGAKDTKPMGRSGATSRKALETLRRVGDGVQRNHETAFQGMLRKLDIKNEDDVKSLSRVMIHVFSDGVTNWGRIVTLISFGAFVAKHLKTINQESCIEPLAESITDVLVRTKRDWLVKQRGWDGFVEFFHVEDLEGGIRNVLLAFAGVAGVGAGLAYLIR
# Mcl-1 Bim block – disrupts Bim peptide binding to human Mcl-1; inhibition, % at 10 µM; Q07820; AID 1009; actives 0.1% (n = 190,000); Bead-based flow cytometry, Bim peptide-Mcl-1 binding; in the data active = inhibition above about 40%;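 note: 0% = no compound tracer wells and 100% = peptide blocker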
# Hck-Nef inh – human Hck-Nef kinase inhibition | inhibition, % at 20 µM | Recombinant Hck-YEEI plus Nef, Z-Lyte FRET kinase assay | AID 463187 | actives 0.68% (n = 220,000) | P08631;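 active = Hck-Nef kinase inhibition above about 50%, limit read from the data; inactive = inhibition below that limit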;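 note: 0% = DMSO with Hck plus Nef and 100% = Hck alone without Nef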
# Mcl1-Bid inh – Mcl-1/Bid interaction inhibition. TR-FRET Mcl-1/Bid-Dy647 peptide binding, 1536-well. inhibition, % at 21.7 µM. actives 0.97% (n = 220,000);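 active = compounds that cut the binding signal by more than half at the single screening dose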;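 note: His-tagged Mcl-1 with europium anti-His antibody binding Bid BH3 peptide; 0% = Mcl-1 plus peptide wells and 100% = peptide-only wells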
# 14-3-3 Bad PPI – disrupts binding of bovine 14-3-3 zeta to phospho-Bad peptide | inhibition, % at 21.7 µM | P63103 | TR-FRET 14-3-3zeta/Dy647-pBad peptide displacement, 1 h | actives 0.71% (n = 220,000) | AID 781;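 active = inhibition above about 70%, limit read from the data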;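 note: 0% = full 14-3-3 plus peptide FRET controls and 100% = background without 14-3-3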
# Target sequence (P63103 whole entry, looked up): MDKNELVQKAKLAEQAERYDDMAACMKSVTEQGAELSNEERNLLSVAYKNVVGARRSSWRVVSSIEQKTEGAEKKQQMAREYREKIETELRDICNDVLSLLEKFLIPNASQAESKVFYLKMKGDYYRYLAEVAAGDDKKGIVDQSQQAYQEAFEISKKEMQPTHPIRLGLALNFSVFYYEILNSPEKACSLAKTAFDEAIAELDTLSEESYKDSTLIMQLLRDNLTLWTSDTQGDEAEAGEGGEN
# Biofilm kill mix – mixtures killing C. albicans biofilm | C. albicans biofilm persisters + clotrimazole, fluorescence viability; primary screen in compound mixtures of four per well | inhibition, % at 7.6 µM | actives 0.02% (n = 120,000) | AID 1242;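 active = inhibition above 30.3% in the primary screen of four-compound pools, then above 30% when the compound was retested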;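 note: compounds exposed to preformed 24 h biofilms for 48 h; 0% = untreated biofilm control and 100% = clotrimazole plus chlorhexidine kill blank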
#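 Assay system: C. albicans biofilms / Medium: RPMI/MOPS medium, pH 7.0 / Schedule: biofilm formation 24 h, compound exposure 48 h, 37 °C / Measured by: Alamar Blue fluorescence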
# Hck-Nef confirm – confirmation of Hck-Nef kinase inhibitors; shares compounds with Hck-Nef inh; actives 28% (n = 1,300); calls only at 10 µM; Recombinant Hck-YEEI:Nef, Z-Lyte FRET kinase assay;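 active = average inhibition of at least 50%, with Z-scores no higher than 3 in both the phospho-tyrosine peptide and fluorescence counterscreens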
# * = called active by the depositor; i = inactive; . = no result given. In the library only some 3.2% were active in any assay of this set; here they are far more common.
SMILES,Mcl1 Noxa PPI,Mcl-1 Bim block,Hck-Nef inh,Mcl1-Bid inh,14-3-3 Bad PPI,Biofilm kill mix,others
Cc1cccc(-n2c(CN3C(=O)c4ccccc4C3=O)nc3ccccc3c2=O)n1,.,.,1,.,.,.,
CC(=O)C1C2c3ccccc3OC1(C)N=c1s/c(=C/c3cnn(C)c3)c(=O)n12 (stereo unspecified),-8,-2,1,1,1,.,
OCC12COC3c4ccccc4C(OC1)N32 (stereo unspecified),-1,0,-8,-1,-1,.,
CN(C)CCNC(=O)c1cccn(Cc2cc(C(F)(F)F)cc(C(F)(F)F)c2)c1=O,2,0,21,-23,-17,3,
COc1ccc(CCn2c(O)c(C=NCCCN(C)C)c(=O)[nH]c2=O)cc1OC,12,0,27,-20,-9,.,
Cc1ccc(N2C(=O)/C(=C/c3ccc(CN(CCC#N)S(C)(=O)=O)o3)C(=O)NC2=S)cc1,69*,0,3,-9,8,.,
CCOC(=O)C1CCN(/C=C2/C(=O)NC(=S)N(c3ccccc3F)C2=O)CC1,-16,0,23,-22,1,11,
CSc1nc(N2CCN(C)CC2)c2ccccc2n1,10,0,5,-16,-5,9,
Cc1ccc2c(c1)C1CN(C)CCC1N2C(=O)Nc1cccc(Cl)c1 (stereo unspecified),99*,37,0,3,3,.,
O=C1NC(=S)NC(=O)C1=Cc1cccn1-c1ccc(O)cc1,76*,0,48,-38,39,22,
CN1CCC(N(C)c2nc(-c3ccccc3)nc3ccccc23)CC1,52*,0,-1,5,-2,.,
Nc1ccc2c(c1)Cc1ccccc1-2,54*,0,1,-51,1,16,
Cc1ccc(S(=O)(=O)N2CN3CCN(C3)C2)cc1,11,-4,2,79*,-4,.,
COC(=O)C1=Nc2ccccc2/C1=C\c1c(O)n(-c2ccc(Br)cc2)c(=O)[nH]c1=O,77*,0,20,-31,25,15,
COC(=O)C1C2c3ccccc3OC1(C)N=c1s/c(=C/c3cnn(C)c3C)c(=O)n12 (stereo unspecified),9,64*,11,-8,-2,.,
CN(C)C(Cc1ccccc1)C(=O)c1cccs1 (stereo unspecified),18,48*,-5,-25,0,-13,
Cc1cc(C=O)c(C)n1C1CC1,-10,-2,22,-45,-20,12,
O=c1c2ccccc2nc(/C=C/c2ccc(O)cc2)n1-c1cccc(O)c1,2,0,12,-18,-1,-10,
COC(=O)C1=Nc2ccccc2/C1=C\c1c(O)n(-c2ccc(OC)cc2)c(=O)[nH]c1=O,53*,1,3,-27,27,.,
CC1=C(C(=O)N2CCC3(CC2)OCCO3)C2(CCC(C)CC2)OC1=O (stereo unspecified),-8,6,2,-20,6,.,
CCOC(=O)C1=C(N)Oc2cc(C)oc(=O)c2C12C(=O)N1c3c(cccc32)C(C)CC1(C)C (stereo unspecified),2,-1,0,-32,70*,.,
CCOc1cc(/C=C2\C(=O)NC(=O)N(C)C2=O)cc([N+](=O)[O-])c1O,8,.,19,-19,3,14,
COc1ccc(CN2C(=O)NC(=O)/C(=C/c3ccc([N+](=O)[O-])s3)C2=O)cc1,65*,.,12,5,8,15,
CN(C)P(=O)(C(Cl)=C(N1CCCCC1)N1CCCCC1)N(C)C,4,-3,3,-21,3,.,
COc1ccc2c(c1)c(C(=O)CN1CCC3(CC1)OCCO3)c(C)n2Cc1ccccc1,-1,-3,-1,-20,-6,.,
SMILES,Mcl1 Noxa PPI,Mcl-1 Bim block,Hck-Nef inh,Mcl1-Bid inh,14-3-3 Bad PPI,Biofilm kill mix,others
O=C(Nc1cccc(Br)c1)c1c(O)c2c(n(Cc3ccccc3)c1=O)CCCC2,19,.,27,-15,2,13,
COc1ccc(/C=C2/C(=O)N(Cc3ccco3)C(=O)N(C(C)C)C2=O)cc1,20,-4,95*,4,-1,12,Hck-Nef confirm=i
CCN1C(=O)C(=C/C=C/c2ccco2)C(=O)N(CC)C1=S,73*,-11,12,47,6,9,
O=C(c1ccncc1)C12CN3CN(CN(C3)C1)C2,-20,1,0,0,85*,.,
Cc1ccc(S(=O)(=O)N2CC2(C)CCl)cc1 (stereo unspecified),-8,.,13,11,2,14,
O=C1OC(c2ccc(Cl)cc2)=N/C1=C\N1CC2CC(C1)c1cccc(=O)n1C2 (stereo unspecified),-2,.,19,-28,8,9,
O=c1c2ccccc2nc(-c2cccs2)n1-c1ccccc1,4,-5,3,-30,5,.,
O=c1[nH]c(=S)[nH]c(O)c1N=Nc1ccc(S(=O)(=O)N2CCc3ccccc32)cc1,56*,-5,19,-35,-2,6,
CCCC(=O)NC(Oc1ccccc1Cl)C(Cl)(Cl)Cl (stereo unspecified),-3,20,1,3,77*,.,
COc1cc2c(cc1OC)-c1c3c(cc4c1[C@@H](C2)N(C)CC4)OCO3,16,1,-1,-13,-5,12,
O=C(Nc1ccc2ccccc2c1)N1C[C@H]2C[C@@H](C1)c1cccc(=O)n1C2,10,.,16,-9,0,7,
CC(C)C1(C)N=C(c2ncccc2C(=O)O)NC1=O (stereo unspecified),2,-1,1,85*,14,.,
COc1cccc(-n2c(/C=C/c3ccc(O)c(O)c3)nc3ccccc3c2=O)c1,56*,-1,-14,-6,-2,3,
COc1ccc(OCC(=O)N2CCN(Cc3ccc(SC)cc3)CC2)cc1,17,-2,19,-1,-7,12,
CCn1ccnc1CN1CCCC(C(=O)c2ccc(SC)cc2)C1 (stereo unspecified),24,-3,17,-25,-6,10,
Cc1cccc(N2CCN(CCc3ccccc3)CC2)c1C,19,0,0,8,63,.,
O=c1[nH]c(=S)[nH]c(O)c1N=Nc1ccc(SC(F)F)cc1,47,.,-2,-25,4,18,
CSc1nnc(C2CCNCC2)n1C,25,0,-2,4,87*,.,
O=C1NC(=O)N(Cc2ccc(F)cc2)C(=O)/C1=C\c1ccc(N2CCCC2)cc1,35,.,23,-35,-6,22,
O=C1NC(=S)N(Cc2ccco2)C(=O)/C1=C\c1cccs1,97*,2,97*,97*,97*,3,
COc1cc(/C=C/[N+](=O)[O-])ccc1O,51*,-4,7,-25,8,15,
